# Screening data deposited in PubChem BioAssay by several laboratories.
# Compounds with a hit are over-represented: about 12% of the library has one in this group of screens.
# CHOP inh – CHOP inhibition in unfolded protein response; CHO-K1 CHOP-promoter luciferase, tunicamycin-induced, 15-18 h; inhibition, % at 10 µM; hit rate 3.8% among 220,000; AID 2732;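 active means compounds that reduced the stress-induced luciferase reporter signal by more than about 70% of percent inhibition, limit read from the data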;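 further: 0% = tunicamycin plus vehicle and 100% = wells without tunicamycin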
# Autophagy HCS – autophagy modulation, high-content screen | MEF GFP-LC3 puncta imaging; test concentration mostly 10 µM | calls only at 10 µM (by protocol) | hit rate 0.98% among 190,000;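 active means percentage of spot-positive cells more than 3 SD above its plate mean, without a fluorescence outlier flag or 80% toxicity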;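 further: spot-positive cell cutoff set from DMSO-treated cells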
# MT stabilizer – stabilizes microtubules in HeLa cells; HeLa tubulin immunostaining HCS, 24 h; share of cells brighter than vehicle mean+2SD; % tubulin-high responders, % at 10 µM; hit rate 0.83% among 200,000;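 active means plate Z-score above 3 for both tubulin-high and condensed-nucleus cell shares, with cell loss under 80%, at 10 µM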;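 further: anti alpha tubulin signal scored within the nucleus-defined area of each cell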
# bCat nuc transl – beta-catenin nuclear translocation modulation; HeLa beta-catenin nuclear translocation, immunofluorescence imaging; nuclear translocation activity, % at 5 µM; hit rate 0.3% among 190,000; AID 1665;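 active means nuclear translocation activity above 50% at 5 µM, with a well cell count of 50 or more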;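 further: per-cell ratio of nuclear to cytoplasmic median beta-catenin stain intensity; plate controls were DMSO negative control for no effect and GSK-3 inhibitor IX positive control for full effect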
#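 test system = HeLa cells, endogenous beta-catenin | dosing = single 5 µM dose plus 0.02–20 µM confirmation series | times = compound treatment 24 h, 37°C, 5% CO2 | technique = beta-catenin immunofluorescence imaging with DAPI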
# Dynein cargo inh – dynein cargo transport inhibition; 3617.4 mouse cells, GR-EGFP nuclear translocation imaging; test concentration mostly 20 µM; stimulated with dexamethasone, 1 µM; active compounds read low; z-score, hits read low; hit rate 0.47% among 220,000;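 active means plate z-score of nuclear minus cytoplasmic receptor signal below a set negative limit, without overly bright fluorescence or cell loss, cut at about -3.5 in these data, passing the limit was not always enough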;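 further: z-score of nuclear minus cytoplasmic ring GR-EGFP intensity difference per well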
#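 Buffer or medium – tet-free medium with charcoal-stripped serum · Signal – automated 10x imaging of fixed Hoechst-stained cells · Also added – dexamethasone agonist, 1.0 µM final, for 30 min · Incubation – induction 48 h, compound 1 h, agonist 30 min · Read-out – GR-EGFP nuclear translocation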
# L major viab – Leishmania major promastigote growth inhibition; Leishmania major promastigotes, resazurin fluorescence viability; inhibition, % at 10 µM; hit rate 9% among 200,000; AID 1063; in the data active means inhibition above about 50%;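 further: promastigotes grown with compound for 44 hours at 28 °C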
# An asterisk follows results filed as active; i = inactive; nt = no result given; + = active, no number.
SMILES,CHOP inh,Autophagy HCS,MT stabilizer,bCat nuc transl,Dynein cargo inh,L major viab
Cn1c(=O)c2[nH]c(-c3ccc(S(=O)(=O)O)cc3)nc2n(C)c1=O,-47,nt,nt,nt,nt,nt
CCc1cccc(Nc2cc(C)nc3ncnn23)c1,-8,i,4,-2,-0.36,-9
CCOc1nc(CC(C)C)c2c(c1C#N)CC(C)(C)OC2,74*,nt,nt,0,-0.59,nt
O=[N+]([O-])c1ccccc1OCCCNCc1ccccc1,-8,i,3,0,0.39,98*
CCN(CC)S(=O)(=O)c1ccc(NC(=O)COC(=O)CCc2cc(OC)c(OC)c(OC)c2)cc1,-1,i,5,-3,0.23,-4
CN(C)C(CNC(=O)c1cc(S(=O)(=O)N(C)c2ccccc2)ccc1Cl)c1ccccc1 (stereo unspecified),48,nt,nt,0,-1.2,nt
CCOC(=O)N1CCN(CC(O)c2ccc3c(c2)CCN3)CC1 (stereo unspecified),5,i,3,6,0.1,1
OC(COC(c1ccc(Cl)cc1)c1ccc(Cl)cc1)CN1CCN(c2ccccn2)CC1 (stereo unspecified),91*,i,4,nt,0.41,71*
COc1ccc(C(C(O)C(=O)c2c[nH]c3ccccc23)N2CCN(c3ccc(OC)cc3)CC2)cc1 (stereo unspecified),-22,i,6,-1,-1.1,52*
CCOC(=O)C1=C(C)N=C2SC(C)C(=O)N2C1/C=C/c1ccccc1OC (stereo unspecified),35,i,3,1,-0.26,-3
COC(=O)c1ccc(NC(=O)Cc2ccccc2)cc1,-29,i,3,-2,0.29,76*
O=C(NCc1ccco1)c1cc2n(n1)C(C(F)(F)F)CC(c1ccc(Br)cc1)N2 (stereo unspecified),77*,i,2,-1,-0.44,-5
CC1CCCC(NC(=O)c2cn(C)c3ccc(S(=O)(=O)N4CCCC4)cc3c2=O)C1C (stereo unspecified),80*,i,5,nt,1.2,63*
COC(=O)c1ccccc1NC(=O)CSc1nnc(CNS(=O)(=O)c2ccc(C)cc2)n1C,6,i,3,8,-0.34,-4
Cc1ccc(C(=O)Nc2ccc(N3CCCC3)cc2)cc1,28,i,5,-2,-0.56,4
CCOc1ccc(-n2cc(C(=O)N3CCCCCC3)c3cc(OC)c(OC)cc3c2=O)cc1,-6,i,4,1,0.57,12
O=C(COc1ccccc1[N+](=O)[O-])N1CCN(S(=O)(=O)c2ccccc2)CC1,13,i,4,-1,0.098,1
CN1CCN(c2ccc(Cl)cc2NC(=O)c2ccc([N+](=O)[O-])cc2)CC1,-3,nt,nt,0,-0.52,nt
Cc1ccc([N+](=O)[O-])c(OCCN2CCC(Cc3ccccc3)CC2)c1,15,i,3,-2,0.12,94*
O=[n+]1c2c(n([O-])c3ccccc31)CCCC2,43,i,2,nt,-0.37,-6
O=S(=O)(Cc1ccccc1)N1CCN(C2Cc3ccccc3C2)CC1,-7,i,1,1,0.011,52*
CCCCCCCC(=O)NNC(=O)c1c(O)c2ccccc2[nH]c1=O,70*,nt,nt,-1,0.28,nt
CCOC(=O)c1c(CSc2ccc(C)cc2)n(C)c2cc(Br)c(O)c(CN(C)C)c12,14,i,2,0,-1.5,71*
Cc1cc(C)c2[nH]c(=O)c(CN(Cc3ccco3)C(=S)NCC3CCCO3)cc2c1 (stereo unspecified),32,i,3,-1,-0.31,88*
CCCCC(CC)C(=O)NCc1ccc(F)cc1 (stereo unspecified),-5,i,3,nt,0.37,34
SMILES,CHOP inh,Autophagy HCS,MT stabilizer,bCat nuc transl,Dynein cargo inh,L major viab
CCCCc1ccc(NS(=O)(=O)c2cccs2)cc1,-7,i,3,-2,-1.3,14
Cc1nn(Cc2c(Cl)cccc2Cl)c(Cl)c1/C=C/C(=O)OCC(=O)NCC(F)(F)F,75*,i,2,-1,1.3,-6
CC(=O)Nc1ccc(C(=O)OCC(=O)NCc2ccc(Cl)cc2)cc1,24,i,32*,50*,0.8,-3
CCOC(=O)N1CCN(c2ccc(O)cc2)CC1,4,i,3,-1,-0.65,7
O=C(O)/C=C/C(=O)N1CCN(c2ccc(F)cc2)CC1,13,i,4,0,-0.45,-5
CCOC(=O)/C(C#N)=C/c1c(Oc2cccc(C)c2)nc2c(C)cccn2c1=O,77*,i,3,-2,-0.79,1
Cc1c(C(=O)C(=O)NCC2CCCO2)c2ccccc2n1C (stereo unspecified),6,i,2,-1,0.2,-4
COCCNC(=O)CSCc1nc(-c2ccc(SC)cc2)oc1C,66,i,3,nt,0.037,0
COc1ccc(OC)c(-c2c(C#N)c(N)nc3c2c(=O)nc2sccn23)c1,-14,+,3,0,-0.48,1
